Experimental data published in ChEMBL document CHEMBL3867488 (ACS Med Chem Lett, 2016).

Columns and labels:
[1] = test system: Cynomolgus monkey; assay: In vivo agonist activity at LXR-beta in cynomolgus monkey assessed as ABCG1 gene induction by measuring total RNA level at 1 mg/kg, po qd administered via gavage for 14 days measured after 5 to 6 hrs of last-dose relative to control; assay type: functional, Macaca fascicularis
Summary of the method: (§1)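 Cynomolgus monkeys dosed daily for 14 days. ABCG1 mRNA induction measured in blood cells on day 14 and expressed as fold change. Plasma drug concentration taken about 5 h post-dose. Plasma triglycerides also measured against baseline, with significance by ANOVA.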

[2] = Plasma concentration in cynomolgus monkey at 1 mg/kg, po qd administered via gavage for 14 days measured after 5 hrs of last-dose by LC/MS/MS analysis; assay type: ADME, organism-based, Macaca fascicularis
Summary of the method: (§2)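 Cynomolgus monkeys dosed daily for 14 days. On day 14, plasma drug concentration was taken 5 h post-dose. Plasma triglycerides were expressed as % elevation over baseline, with significance tested by ANOVA (p < 0.05).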

[3] = biological target: Retinoic acid receptor RXR-alpha/oxysterols receptor LXR-beta (Homo sapiens, UniProt P55055); assay: Displacement of [3H]-24,25-epoxycholesterol from human LXRbeta/RXRalpha expressed in baculovirus infected Sf9 cells by scintillation proximity analysis
Summary of the method: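 Binding affinity measured using full-length LXRα–RXRα and LXRβ–RXRα heterodimers.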

[4] = biological target: T1, Oxysterols receptor LXR-beta (Homo sapiens, UniProt P55055); assay: Agonist activity at LXR-beta in human HeLa cells assessed as induction of ABCA1 by beta-galactosidase/luciferase reporter gene assay; assay type: cell-based
T1 sequence (P55055 whole entry): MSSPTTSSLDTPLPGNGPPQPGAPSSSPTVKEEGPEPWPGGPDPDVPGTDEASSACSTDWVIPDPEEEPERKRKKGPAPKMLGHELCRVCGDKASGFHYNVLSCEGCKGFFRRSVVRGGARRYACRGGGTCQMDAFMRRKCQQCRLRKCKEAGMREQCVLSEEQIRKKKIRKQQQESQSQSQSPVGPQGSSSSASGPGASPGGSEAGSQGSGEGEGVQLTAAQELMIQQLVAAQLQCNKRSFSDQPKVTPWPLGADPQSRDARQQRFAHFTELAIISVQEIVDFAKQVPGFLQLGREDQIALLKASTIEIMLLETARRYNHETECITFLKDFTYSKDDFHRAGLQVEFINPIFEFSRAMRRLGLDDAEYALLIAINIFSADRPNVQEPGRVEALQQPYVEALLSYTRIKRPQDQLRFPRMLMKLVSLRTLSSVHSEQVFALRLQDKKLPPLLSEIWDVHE
Summary of the method: (§3)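 HeLa cells carrying endogenous LXRα and LXRβ receptors, transfected with an ABCA1 LXREx3 reporter construct; agonist-driven reporter induction measured.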

[5] = Effect on plasma triglyceride level in cynomolgus monkey at 1 mg/kg, po qd administered via gavage for 14 days measured after 24 hrs of last-dose relative to base line; assay type: ADME, organism-based, Macaca fascicularis; details: in vivo; summary of the method: as §2
[6] = Plasma concentration in cynomolgus monkey at 0.1 mg/kg, po qd administered via gavage for 14 days measured after 5 hrs of last-dose by LC/MS/MS analysis; assay type: ADME, organism-based, Macaca fascicularis; summary of the method: as §2
[7] = test system: Cynomolgus monkey; assay: In vivo agonist activity at LXR-beta in cynomolgus monkey assessed as ABCG1 gene induction by measuring total RNA level at 0.3 mg/ kg, po qd administered via gavage for 14 days measured 5 to 6 hrs post-dose; assay type: functional, Macaca fascicularis; summary of the method: as §1
[8] = biological target: T2, Nuclear receptor subfamily 1 group I member 2 (Homo sapiens, UniProt O75469); assay: Agonist activity at human PXR expressed in human HepG2 cells assessed as induction of CYP3A4 measured after 24 hrs by AlamarBlue dye-based luciferase reporter gene assay relative to control; assay type: cell-based; details: hepg2, 24 h
T2 sequence (O75469 whole entry): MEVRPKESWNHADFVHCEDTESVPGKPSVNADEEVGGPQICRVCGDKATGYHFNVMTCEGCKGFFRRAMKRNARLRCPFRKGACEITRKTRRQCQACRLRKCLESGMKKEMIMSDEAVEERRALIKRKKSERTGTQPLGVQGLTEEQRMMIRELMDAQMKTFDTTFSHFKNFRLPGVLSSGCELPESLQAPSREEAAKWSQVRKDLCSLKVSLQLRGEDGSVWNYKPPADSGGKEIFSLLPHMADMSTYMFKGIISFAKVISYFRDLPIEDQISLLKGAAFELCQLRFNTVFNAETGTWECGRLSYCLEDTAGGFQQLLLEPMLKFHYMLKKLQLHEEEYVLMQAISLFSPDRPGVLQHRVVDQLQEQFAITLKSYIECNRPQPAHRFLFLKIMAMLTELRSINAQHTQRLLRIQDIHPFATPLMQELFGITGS

[9] = biological target: Albumin (Homo sapiens, UniProt P02768); assay: Binding affinity to human serum albumin at 1 uM measured after 4 hrs by equilibrium dialysis method relative to control; assay type: ADME; details: isolated protein, 4 h, 1 µM
[10] = biological target: T3, Oxysterols receptor LXR-beta (Homo sapiens) (UniProt P55055); assay: Agonist activity at LXR-beta in human HeLa cells assessed as induction of ABCA1 by beta-galactosidase/luciferase reporter gene assay relative to control; assay type: cell-based; summary of the method: as §3
T3 sequence (whole entry): T1 sequence (P55055 whole entry)

[11] = test system: Cynomolgus monkey; assay: In vivo agonist activity at LXR-beta in cynomolgus monkey assessed as ABCG1 gene induction by measuring total RNA level at 0.1 mg/ kg, po qd administered via gavage for 14 days measured 5 to 6 hrs post-dose; assay type: functional, Macaca fascicularis; summary of the method: as §1
[12] = biological target: T3, Oxysterols receptor LXR-beta (Homo sapiens); assay: Agonist activity at LXR-beta in human whole blood assessed as ABCG1 gene induction by measuring ABCA1 mRNA level after 4 hrs by SYBR-Green dye-based Q-PCR analysis relative to pan agonist 2-(4-(5-(5-cyano-1-(2,4-difluorobenzyl)-6-oxo-4-(trifluoromethyl)-1,6-dihydropyridin-2-yl)thiophen-2-yl)-3-methylphenyl)acetic acid; assay type: tissue-based
[13] = biological target: T4, Oxysterols receptor LXR-alpha (Homo sapiens, UniProt Q13133); assay: Agonist activity at human LXR-alpha expressed in African green monkey CV1 cells measured after 18 to 20 hrs by luciferase reporter gene assay relative to pan agonist 1-(2,4-difluorobenzyl)-2-oxo-6-(4-phenoxyphenyl)-4-(trifluoromethyl)-1,2-dihydropyridine-3-carbonitrile; assay type: cell-based; details: CV-1, human; read-out: Efficacy
T4 sequence (Q13133 whole entry): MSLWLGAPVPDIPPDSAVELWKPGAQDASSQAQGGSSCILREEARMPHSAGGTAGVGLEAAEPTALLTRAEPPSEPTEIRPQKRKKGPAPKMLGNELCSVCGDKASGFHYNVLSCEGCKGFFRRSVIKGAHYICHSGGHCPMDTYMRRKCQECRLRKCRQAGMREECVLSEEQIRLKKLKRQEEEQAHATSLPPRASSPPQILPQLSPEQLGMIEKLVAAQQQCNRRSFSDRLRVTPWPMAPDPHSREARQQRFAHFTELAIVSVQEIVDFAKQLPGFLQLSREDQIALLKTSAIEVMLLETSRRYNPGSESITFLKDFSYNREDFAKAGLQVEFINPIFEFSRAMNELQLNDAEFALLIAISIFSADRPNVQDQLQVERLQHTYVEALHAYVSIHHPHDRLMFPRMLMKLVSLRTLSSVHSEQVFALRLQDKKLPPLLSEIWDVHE

[14] = organism: Macaca fascicularis; assay: Agonist activity at LXR-beta in cynomolgus monkey whole blood assessed as ABCA1 gene induction by measuring ABCA1 mRNA level after 4 hrs by SYBR-Green dye-based Q-PCR analysis relative to control; assay type: tissue-based
[15] = Agonist activity at LXR-beta in cynomolgus monkey whole blood assessed as ABCA1 gene induction by measuring ABCA1 mRNA level after 4 hrs by SYBR-Green dye-based Q-PCR analysis; assay type: tissue-based; details: Macaca fascicularis

Albumin, sequence (P02768 whole entry): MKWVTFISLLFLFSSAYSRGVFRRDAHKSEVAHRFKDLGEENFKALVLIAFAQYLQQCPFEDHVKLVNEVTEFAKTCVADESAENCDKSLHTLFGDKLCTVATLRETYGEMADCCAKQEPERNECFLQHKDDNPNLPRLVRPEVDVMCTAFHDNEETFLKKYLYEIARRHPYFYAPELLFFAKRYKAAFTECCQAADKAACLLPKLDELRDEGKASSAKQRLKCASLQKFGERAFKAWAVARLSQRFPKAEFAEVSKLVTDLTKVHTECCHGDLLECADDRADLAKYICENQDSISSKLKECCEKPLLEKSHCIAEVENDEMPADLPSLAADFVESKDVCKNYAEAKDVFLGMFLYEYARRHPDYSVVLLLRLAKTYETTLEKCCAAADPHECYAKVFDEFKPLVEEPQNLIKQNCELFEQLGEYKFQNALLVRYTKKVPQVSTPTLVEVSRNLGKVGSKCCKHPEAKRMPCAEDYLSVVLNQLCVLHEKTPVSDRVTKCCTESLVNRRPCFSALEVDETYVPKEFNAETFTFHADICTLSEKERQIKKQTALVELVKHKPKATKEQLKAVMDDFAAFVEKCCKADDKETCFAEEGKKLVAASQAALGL
Retinoic acid receptor RXR-alpha/oxysterols receptor LXR-beta, sequence (P19793 whole entry, one chain of several): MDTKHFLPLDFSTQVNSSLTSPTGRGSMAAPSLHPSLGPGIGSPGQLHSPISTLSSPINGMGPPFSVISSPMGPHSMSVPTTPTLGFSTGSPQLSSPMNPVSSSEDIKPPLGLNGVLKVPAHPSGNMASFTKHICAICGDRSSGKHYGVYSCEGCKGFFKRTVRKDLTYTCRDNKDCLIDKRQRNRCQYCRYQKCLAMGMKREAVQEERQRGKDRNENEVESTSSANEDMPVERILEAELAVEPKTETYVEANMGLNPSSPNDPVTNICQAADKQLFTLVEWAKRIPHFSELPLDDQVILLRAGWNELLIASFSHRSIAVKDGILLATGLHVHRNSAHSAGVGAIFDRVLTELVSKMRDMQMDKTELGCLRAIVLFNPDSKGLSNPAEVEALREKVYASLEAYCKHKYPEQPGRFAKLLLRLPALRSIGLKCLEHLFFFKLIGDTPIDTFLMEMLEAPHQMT

- concentration at 5 h [2]: 57 nM
- Ki [3]: 12 nM
- EC50 [4]: 0.6 nM
- Activity [5]: 10%
- concentration at 5 h [6]: 7.5 nM
- Activity [8]: 108%
- PB [9]: 96.6%
- Efficacy [10]: 29%
- Efficacy [12]: 26%
- Emax [13]: 20%
- EC50 [15]: 5 nM
SMILES: CC(C)(O)c1cn(-c2ccc(-c3cc(F)c(CO)c(S(C)(=O)=O)c3)cc2F)c(C(C)(C)c2c(Cl)cccc2Cl)n1 [BMS-852927]
- fold change (FC) [1]: 11
- fold change (FC) [7]: 15
- fold change (FC) [11]: 4.7
- Efficacy [14]: 32%
